PubChem BioAssay AID624055 (Southern Research Specialized Biocontainment Screening …, 2012)
pIC50: −log10 of the molar value. “And” between values parts separate entries of the source, which are not always exact repeats. Equal entries are not always repeated. The source made the active and inactive calls.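 Rule for the calls: active = compounds specific to the target that block phage lysis by more than 30% when retested across doses; inactive = the rest, not confirmed on retesting.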

system: not listed separately; assay: E. coli EV36 sensitization to T7 phage – EV36 K1 hybrid, OD600, round 6, dose response (AID 624055); settings: E. coli EV36 T7 phage lysis, OD600; at 50 µM (top of the series)
Outline: (§1)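 Assay system: Escherichia coli EV36, a K1:K-12 hybrid strain; Amount: overnight culture at 1:100 dilution; Buffer or medium: LB broth; Also added: T7 bacteriophage; Incubation: 1.5 h shaking compound pre-exposure, 37 °C, then 3 h post-phage-infection; Measured by: absorbance at 600 nm; Read-out basis: inhibition of phage lysis by OD600; Benchmarks: C7-decapsulated lysis control.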

Row | SMILES | phage lysis inhibition
1 | O=C(Nc1cc(-c2ccc(OC(F)(F)F)cc2)sc1C(=O)O)c1cc2ccccc2o1 | -11.1% (inactive)
2 | O=C(Nc1cc(-c2ccc(OCCCC(F)(F)F)cc2)sc1C(=O)O)c1cc(Br)c(Br)o1 | -18.4% (inactive) and -21% (inactive)
3 | O=C(NCCc1ccncc1)c1ccc2ncsc2c1 | 127% (inactive)
4 | O=C(Nc1cc(-c2ccc(OC(F)(F)F)cc2)sc1C(=O)O)c1cccc(F)c1 | -12.3% (inactive)
5 | O=C(Nc1ccncc1)c1ccc2ncsc2c1 | 121% (inactive)
6 | O=C(NC1CCNCC1)c1ccc2ncsc2c1 | 135% (inactive)
7 | CC(C)(C)c1ccc(-c2cc(NC(=O)c3ccc(Br)s3)c(C(=O)O)s2)cc1 | -10.5% (inactive)
8 | COc1cc2sc(NC(=O)c3ccc(Br)s3)nc2cc1F | -13% (inactive)
9 | O=C(NCc1ccncc1)c1ccc2ncsc2c1 | 128% (inactive)

system: E. coli EV36 T7 phage lysis, OD600; assay: as above; settings: not given
Outline: as §1

Row | SMILES | pIC50
10 | CCCCOc1ccc(-c2cc(NC(=O)c3c(F)cccc3F)c(C(=O)O)s2)cc1 | > 5.20
11 | O=C(O)c1sc(-c2ccc(OCCC(F)(F)F)cc2)cc1NC(=O)c1c(F)cccc1F | > 5.20
12 | CCOc1ccc(-c2cc(NC(=O)c3c(F)cccc3F)c(C(=O)O)s2)cc1 | > 5.20
13 | CCCCOc1ccc(-c2cc(NC(=O)c3c(F)cc(F)cc3F)c(C(=O)O)s2)cc1 | > 5.20
14 | O=C(Nc1ccncc1)c1ccc2ncsc2c1 | > 5.20
15 | CCCc1ccc(-c2cc(NC(=O)c3c(F)cccc3F)c(C(=O)O)s2)cc1 | > 5.20
16 | O=C(O)c1sc(-c2ccc(OC(F)(F)F)cc2)cc1NC(=O)c1c(F)cccc1F | > 5.20
17 | CCOc1ccc(-c2cc(NC(=O)c3c(F)cccc3C(F)(F)F)c(C(=O)O)s2)cc1 | > 5.20
18 | O=C(O)c1sc(-c2ccc(OCC(F)(F)F)cc2)cc1NC(=O)c1c(F)cccc1F | > 5.20
19 | O=C(O)c1sc(-c2ccc(OCCCC(F)(F)F)cc2)cc1NC(=O)c1c(F)cc(F)cc1F | > 5.20
20 | O=C(Nc1cc(-c2ccc(OCCC(F)(F)F)cc2)sc1C(=O)O)c1ccc(Br)o1 | > 5.20
21 | O=C(Nc1cc(-c2ccc(OCC(F)(F)F)cc2)sc1C(=O)O)c1ccc(Br)o1 | > 5.20
22 | CCCOc1ccc(-c2cc(NC(=O)c3c(F)cc(F)cc3F)c(C(=O)O)s2)cc1 | > 5.20
23 | O=C(Nc1cc(-c2ccc(OC(F)(F)F)cc2)sc1C(=O)O)c1ccc(Br)o1 | > 5.20
24 | CCCCOc1ccc(-c2cc(NC(=O)c3cc(Br)c(Br)o3)c(C(=O)O)s2)cc1 | > 5.20
25 | O=C(Nc1cc(-c2ccc(OCCCC(F)(F)F)cc2)sc1C(=O)O)c1ccc(Br)o1 | > 5.20
26 | CCCc1ccc(-c2cc(NC(=O)c3ccc(Br)o3)c(C(=O)O)s2)cc1 | > 5.20
27 | CCCc1ccc(-c2cc(NC(=O)c3cc(Br)c(Br)o3)c(C(=O)O)s2)cc1 | > 5.20
28 | O=C(O)c1sc(-c2ccc(OCCCC(F)(F)F)cc2)cc1NC(=O)c1c(F)cccc1F | > 5.20
29 | CCCCOc1ccc(-c2cc(NC(=O)c3ccc(Br)o3)c(C(=O)O)s2)cc1 | > 5.20
30 | O=C(O)c1sc(-c2ccc(OCCC(F)(F)F)cc2)cc1NC(=O)c1c(F)cc(F)cc1F | > 5.20
31 | COc1ccc2nc(NC(=O)c3ccc(Br)s3)sc2c1 | > 6.68
32 | CCCc1ccc(-c2cc(NC(=O)c3c(F)cc(F)cc3F)c(C(=O)O)s2)cc1 | > 5.20
33 | [N-]=[N+]=NCCOc1ccc(-c2cc(NC(=O)c3c(F)cccc3F)c(C(=O)O)s2)cc1 | > 5.20
34 | CCOc1ccc(-c2cc(NC(=O)c3c(F)cc(F)cc3F)c(C(=O)O)s2)cc1 | > 5.20
35 | O=C(O)c1sc(-c2ccc(OCC(F)(F)F)cc2)cc1NC(=O)c1c(F)cc(F)cc1F | > 5.20
